Data: ChEMBL document CHEMBL1914373, “Synthesis and biological evaluation of novel dimethyl[1,1'-biphenyl]-2,2'-dicarboxylate derivatives containing thiazolidine-2,4-dione for the treatment of concanavalin A-induced acute liver injury of BALB/c mice” (2011)
Calls of active or inactive are those of the source. The rule behind the calls is not given here.

Legend:
RAW264.7 = experiment: Antiinflammatory activity in LPS-stimulated mouse RAW264.7 cells assessed as inhibition of LPS-induced NO production after 22 hrs by Griess reaction; type: functional, cell-based
Summary of the method: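 RAW 264.7 macrophages grown in RPMI 1640, 37 °C, 5% CO2; seeded 1 × 10^4/well, cultured 24 h, then exposed to LPS with or without compounds at a range of concentrations for 22 h. Supernatant mixed 1:1 with Griess reagent, 10 min at room temperature, A540 read; nitrite quantified against sodium nitrite standards in RPMI 1640. Three independent experiments.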

Mus musculus [1] = experiment: Hepatoprotective activity in BALB/c mouse hepatitis model assessed as reduction in concanavalin A-induced increase in serum ALT level at 50 mg/kg, […] relative to control; type: functional; set-up: scale not given: the % may be the effect or the level left; details: route oral
Rattus norvegicus [2] = experiment: Hepatoprotective activity […] assessed as reduction in concanavalin A-induced inflammatory cells infiltration at 50 mg/kg, po administered before concanavalin A challenge by hematoxylin and eosin staining-based histopathology analysis; type: functional, organism-based; set-up: dose 50 mg/kg
Rattus norvegicus [3] = experiment: Hepatoprotective activity […] assessed as decrease in liver lesions at 50 mg/kg, po administered before concanavalin A challenge by hematoxylin and eosin staining-based histopathology analysis; type: functional, organism-based; set-up: dose 50 mg/kg
Mus musculus [4] = experiment: Antiinflammatory activity in ICR mouse assessed as reduction in carrageenan-induced paw edema at 50 mg/kg, po administered 30 mins before carrageenan challenge measured at 3 hr post challenge; type: functional; set-up: scale not given: the % may be the effect or the level left
Mus musculus [5] = experiment: Antiinflammatory activity in po dosed ICR mouse assessed as reduction in carrageenan-induced paw edema administered 30 mins before carrageenan challenge measured up to 5 hrs; type: functional, organism-based
Mus musculus [6] = experiment: Hepatoprotective activity in BALB/c mouse hepatitis model assessed as reduction in concanavalin A-induced increase in serum AST level at 50 mg/kg, […] relative to control; type: functional; set-up: scale not given: the % may be the effect or the level left; details: route oral
Rattus norvegicus [7] = experiment: Hepatoprotective activity […] assessed as reduction in necrosis in liver lobules at 50 mg/kg, po administered before concanavalin A challenge by hematoxylin and eosin staining-based histopathology analysis; type: functional, organism-based; set-up: dose 50 mg/kg

| SMILES | inhibition (RAW264.7) | also measured |
| --- | --- | --- |
| COC(=O)c1cc(OC)c2c(c1-c1c(C(=O)Oc3ccc(/C=C4\SC(=O)NC4=O)cc3Br)cc(OC)c3c1OCO3)OCO2 | Active |  |
| COC(=O)c1cc(OC)c2c(c1-c1c(C(=O)Oc3c(OC)cc(/C=C4\SC(=O)NC4=O)cc3OC)cc(OC)c3c1OCO3)OCO2 | Active |  |
| COC(=O)c1cc(OC)c2c(c1-c1c(C(=O)Oc3c(Cl)cc(Cl)cc3/C=C3/SC(=O)NC3=O)cc(OC)c3c1OCO3)OCO2 | Active |  |
| COC(=O)c1cc(OC)c2c(c1-c1c(C(=O)Oc3ccc(/C=C4\SC(=O)NC4=O)cc3)cc(OC)c3c1OCO3)OCO2 | Active | Activity (Mus musculus [1]): 94.96%; Activity (Rattus norvegicus [2]): Active; Activity (Rattus norvegicus [3]): Active; Activity (Mus musculus [4]): 54.88%; Activity (Mus musculus [5]): Dose-dependent effect; Activity (Mus musculus [6]): 69.12%; Activity (Rattus norvegicus [7]): Active |
| CCOc1cc(/C=C2\SC(=O)NC2=O)ccc1OC(=O)c1cc(OC)c2c(c1-c1c(C(=O)OC)cc(OC)c3c1OCO3)OCO2 | Active |  |
| COC(=O)c1cc(OC)c2c(c1-c1c(C(=O)Oc3ccc(/C=C4\SC(=O)NC4=O)cc3F)cc(OC)c3c1OCO3)OCO2 | Active |  |
| COC(=O)c1cc(OC)c2c(c1-c1c(C(=O)OC)cc(OC)c3c1OCO3)OCO2 [BIFENDATE] |  | Activity (Mus musculus [1]): 44.58%; Activity (Mus musculus [4]): 20.98%; Activity (Mus musculus [6]): 50.62% |
| COC(=O)c1cc(OC)c2c(c1-c1c(C(=O)Oc3ccccc3/C=C3/SC(=O)NC3=O)cc(OC)c3c1OCO3)OCO2 | Active |  |
| COC(=O)c1cc(OC)c2c(c1-c1c(C(=O)Oc3cc(/C=C4/SC(=O)NC4=O)ccc3OC)cc(OC)c3c1OCO3)OCO2 | Active |  |
| COC(=O)c1cc(OC)c2c(c1-c1c(C(=O)Oc3ccc(Cl)cc3/C=C3/SC(=O)NC3=O)cc(OC)c3c1OCO3)OCO2 | Dose-dependent effect |  |
| COC(=O)c1cc(OC)c2c(c1-c1c(C(=O)Oc3c(Br)cc(Br)cc3/C=C3/SC(=O)NC3=O)cc(OC)c3c1OCO3)OCO2 | Active |  |
| COC(=O)c1cc(OC)c2c(c1-c1c(C(=O)Oc3ccc(/C=C4\SC(=O)NC4=O)cc3OC)cc(OC)c3c1OCO3)OCO2 | Active |  |
| COC(=O)c1cc(OC)c2c(c1-c1c(C(=O)Oc3cccc(/C=C4/SC(=O)NC4=O)c3)cc(OC)c3c1OCO3)OCO2 | Active |  |
